Compound activity from PubChem BioAssay.
Rows were chosen to be rich in hits. Some 3.9% of all compounds tested hit in one or more screens of this group.
ABCB6 inh 2: inhibitors of human ABC transporter ABCB6; Q9NP58; K562-ABCB6 porphyrin accumulation, flow cytometry, 1 h; hits give low values; fluorescence ratio to DMSO, % at 10 µM; actives 0.19% (n = 360,000);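 active = fluorescence ratio to DMSO below 75%, the collection mean minus 3 SD; inconclusive = too few cells collected in the well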;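 note: signal is porphyrin accumulated inside mitochondria; 100% equals median channel fluorescence of DMSO control wells; lower ratio means ABCB6 inhibition with less porphyrin fluorescence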
GAA850 FXN act: activators of GAA850 frataxin (FXN) promoter; activation, % at 6 µM; AID 540364; HEK293 lucGAA850 FXN promoter luciferase reporter, 24 h; percent of 10 µM SAHA response; actives 0.56% (n = 360,000);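 active = activation above the average of all compounds screened plus 3 SD, cutoff fixed separately per campaign, cut at about 7.5% in these data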;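 note: 0% = DMSO wells and 100% = 10 µM SAHA wells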
SR-BI DiI-HDL act: enhances SR-BI lipid uptake from DiI-HDL. CHO ldlA[mSR-BI] cells, DiI-HDL uptake fluorescence, 3 h; 100 = double the neutral-control signal. activation, % at 12.5 µM. actives 0.096% (n = 320,000);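 active = mean replicate activation of at least 60% and every replicate at or above 60%; inconclusive = mean or all-replicate condition met, but not both; inactive = mean below 60% and not all replicates reaching 60%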;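 note: 0% = median plate neutral-control signal and 100% = twice that signal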
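Assay system: LDL receptor-deficient CHO ldlA cells overexpressing murine SR-BI / Medium: BSA-supplemented, HEPES-buffered Ham's F12, pH 7.4 / Probe or stimulus: DiI-labelled HDL at 10 µg/mL final / Timing: compound with DiI-HDL co-incubation, 3 h at 37 °C / Technique: bottom-read cell fluorescence after medium removal, ex 550/em 595 nm / Measure: HDL uptake via cellular fluorescence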
AHR activator: activators of human aryl hydrocarbon receptor; actives 2.5% (n = 320,000); activation, % at 5 µM; AHR-responsive luciferase reporter cells, luminescence; P35869; in the data active = activation above about 47%;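 note: 0% = vehicle wells and 100% = reference agonist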
HIF act: HIF pathway transcriptional activation | activation, % at 7.5 µM (by protocol) | U2OS HRE-luciferase reporter, luminescence; normalized: DMSO 0%, desferrioxamine 100% | actives 0.32% (n = 300,000) | AID 1910;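 active = mean activation of at least 10% of the iron chelator positive control signal, with at least half of replicates also reaching 10%; inconclusive = mean and replicate majority disagree about reaching 10%; inactive = mean and most replicates under 10%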
SR-BI HDL uptake: blocks mouse SR-BI lipid uptake from DiI-HDL; inhibition, % at 12.5 µM; ldlA[mSR-BI] CHO cells, DiI-HDL uptake fluorescence, 3 h; Q61009; AID 488896; actives 0.96% (n = 320,000);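 active = mean replicate inhibition of at least 70% and a set share of replicates each scoring 70 or more; inconclusive = meets just one of the two criteria; inactive = fails both criteria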;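 note: 0% = median of neutral control wells and 100% = median of positive control wells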
Target sequence (Q61009 whole entry, looked up): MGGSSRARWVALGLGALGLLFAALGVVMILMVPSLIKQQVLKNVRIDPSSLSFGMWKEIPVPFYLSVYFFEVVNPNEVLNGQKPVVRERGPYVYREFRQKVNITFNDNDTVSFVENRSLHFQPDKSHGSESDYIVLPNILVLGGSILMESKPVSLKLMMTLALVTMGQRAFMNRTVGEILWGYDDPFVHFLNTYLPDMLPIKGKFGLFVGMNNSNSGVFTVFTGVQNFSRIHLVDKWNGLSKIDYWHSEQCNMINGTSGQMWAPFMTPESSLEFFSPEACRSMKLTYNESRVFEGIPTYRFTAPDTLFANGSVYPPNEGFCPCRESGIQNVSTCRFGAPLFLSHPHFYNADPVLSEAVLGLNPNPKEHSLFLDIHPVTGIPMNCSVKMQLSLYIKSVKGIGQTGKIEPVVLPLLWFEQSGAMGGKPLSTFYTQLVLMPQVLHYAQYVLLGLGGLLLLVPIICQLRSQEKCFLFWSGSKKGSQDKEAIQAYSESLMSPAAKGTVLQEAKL
DiI quencher: quenches DiI-HDL fluorescence, an SR-BI assay artifact; actives 20% (n = 470); cell-free DiI-HDL fluorescence quenching, 30 min; AC50, µM (titrated, usually from 35 µM), for the others: at the top dose activity change, negative = quenching; shares compounds with SR-BI HDL uptake;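 active = quenching, a falling signal, with AC50 below a set limit tied to the top valid dose, actives reach about 32 µM in these data; inconclusive = no clear call, values can overlap the other calls; inactive = rising signal, and the rest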
* = called active by the depositor.

Screening CCC(C)(C)NC(=O)C(c1ccc(C)cc1)N(Cc1cccs1)C(=O)c1ccc2c(c1)OCCO2 (centres undefined) returned ABCB6 inh 2 98, GAA850 FXN act -1, SR-BI DiI-HDL act -77, AHR activator 1, HIF act -1, SR-BI HDL uptake 77* and DiI quencher 6%.
Cn1c(CCN2CCN(c3ccccn3)CC2)nc2cc(NS(=O)(=O)c3ccc(Cl)cc3)ccc21 was read as ABCB6 inh 2 98, GAA850 FXN act 0, SR-BI DiI-HDL act -73, AHR activator 2, HIF act 2, SR-BI HDL uptake 73* and DiI quencher -2%.
Screening COc1ccc(C2C(C#N)=C(N)N(c3ccccc3C#N)C3=C2C(=O)CCC3)cc1CN1CCCC1 (centres undefined) returned ABCB6 inh 2 102, GAA850 FXN act 2, SR-BI DiI-HDL act -3, AHR activator 2, HIF act 0, SR-BI HDL uptake 3 and DiI quencher -4%.
For Cc1cc(C(=O)COC(=O)c2ccc[nH]c2=O)c(C)n1CCc1ccc(F)cc1 the results were ABCB6 inh 2 99, GAA850 FXN act 1, SR-BI DiI-HDL act -60, AHR activator 41, HIF act 1 and SR-BI HDL uptake 60.
CCC1CCCCN1C(=O)COC(=O)c1cc2ccccc2cc1O (centres undefined) was read as ABCB6 inh 2 114, GAA850 FXN act 2, AHR activator 0 and HIF act 0.
Cc1c(C(=O)Nc2cc(F)ccc2F)sc2nc3n(c(=O)c12)CCCCC3 was read as ABCB6 inh 2 93, GAA850 FXN act 2, SR-BI DiI-HDL act -3, AHR activator -4, HIF act 4 and SR-BI HDL uptake 3.
Screening O=C(N/N=C/c1ccc(Br)o1)c1cccnc1 returned ABCB6 inh 2 91, GAA850 FXN act 0, SR-BI DiI-HDL act -13, AHR activator 15, HIF act 0 and SR-BI HDL uptake 13.
For COc1ccc(C(=O)N2CCC(N3CCN(c4ccccc4)CC3)CC2)cc1 the results were ABCB6 inh 2 87, GAA850 FXN act -1, SR-BI DiI-HDL act 14, AHR activator -1, HIF act 0 and SR-BI HDL uptake -14.
For Cc1ccccc1OCC(=O)NNC(=O)CSc1nc(N)cc(N)n1 the results were ABCB6 inh 2 102, GAA850 FXN act 3, SR-BI DiI-HDL act -3, AHR activator 5, HIF act 0 and SR-BI HDL uptake 3.
Screening CCCCN(Cc1ccccc1)c1ncnc2nc[nH]c12 returned ABCB6 inh 2 93, GAA850 FXN act 3, SR-BI DiI-HDL act -74, AHR activator 11, HIF act 3, SR-BI HDL uptake 74* and DiI quencher 0%.
`O=C(Nc1cc(Cl)ccc1N1CCOCC1)c1ccc(=O)[nH]c1` gave ABCB6 inh 2 102, GAA850 FXN act 0, SR-BI DiI-HDL act -4, AHR activator 0 and SR-BI HDL uptake 4.
Cc1ccsc1C(=O)NC1CCCN(Cc2ccc(Cl)cc2)C1 (centres undefined) was read as ABCB6 inh 2 99, GAA850 FXN act -1, SR-BI DiI-HDL act -14, HIF act -1 and SR-BI HDL uptake 14.
CSc1ccc(S(=O)(=O)NC(C)c2ccccc2)cc1 (centres undefined) was read as ABCB6 inh 2 99, GAA850 FXN act 4, SR-BI DiI-HDL act -3, AHR activator 0, HIF act 0 and SR-BI HDL uptake 3.
`COc1ccc(Cn2nnnc2C(c2cc3cc(C)ccc3[nH]c2=O)N2CCN(C)CC2)cc1` (centres undefined) gave ABCB6 inh 2 100, GAA850 FXN act 1, SR-BI DiI-HDL act -9, AHR activator 2, HIF act 0 and SR-BI HDL uptake 9.
`COc1cc2c(cc1OC)-c1cc(Nc3ccccc3C)nc(=O)n1CC2` gave ABCB6 inh 2 98, GAA850 FXN act 7, SR-BI DiI-HDL act -32, AHR activator 2, HIF act 0 and SR-BI HDL uptake 32.
